Source: ChEMBL document CHEMBL2176902, “Identification of small-molecule enhancers of arginine methylation catalyzed by coactivator-associated arginine methyltransferase 1” (J Med Chem, 2012)
Calls of active or inactive are those of the source. No cut-off for these calls is given here.

How the values were obtained:
[1] = target: T1, Histone-arginine methyltransferase CARM1 (Homo sapiens) (UniProt Q86X55); assay: Activation of recombinant CARM1 using PABP1 as substrate and [3H]-SAM at 50 uM after 90 mins by scintillation counting
T1 sequence (whole entry): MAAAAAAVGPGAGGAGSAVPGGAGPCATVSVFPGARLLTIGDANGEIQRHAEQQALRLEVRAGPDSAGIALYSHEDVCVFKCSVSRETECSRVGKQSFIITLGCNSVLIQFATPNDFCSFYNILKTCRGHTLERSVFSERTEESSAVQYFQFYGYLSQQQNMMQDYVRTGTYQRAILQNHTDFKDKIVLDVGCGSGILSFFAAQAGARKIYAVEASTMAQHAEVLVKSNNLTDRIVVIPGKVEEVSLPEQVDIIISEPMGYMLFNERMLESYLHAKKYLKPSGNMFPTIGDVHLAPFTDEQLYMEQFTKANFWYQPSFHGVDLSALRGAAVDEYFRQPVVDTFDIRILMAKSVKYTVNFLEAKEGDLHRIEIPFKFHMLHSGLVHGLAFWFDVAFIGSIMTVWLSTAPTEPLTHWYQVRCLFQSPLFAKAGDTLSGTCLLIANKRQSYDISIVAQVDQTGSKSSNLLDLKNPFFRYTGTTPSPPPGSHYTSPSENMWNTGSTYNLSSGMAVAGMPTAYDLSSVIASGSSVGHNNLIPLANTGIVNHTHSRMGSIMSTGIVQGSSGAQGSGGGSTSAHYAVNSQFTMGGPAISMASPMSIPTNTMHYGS
Method in brief: (§1)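 Recombinant CARM1 (0.2 μg) was incubated with PABP1 substrate and [³H]SAM (0.42 μM) in PBS pH 7.4 for 90 min at 30 °C. Compound was tested at 50 μM, or at 3–100 μM for concentration series. Bands were Ponceau-stained, excised and counted by liquid scintillation. Activity is given as % of DMSO control; no-SAM reactions served as negative control; at least two experiments.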

[2] = target: Protein arginine N-methyltransferase 1 (Homo sapiens) (UniProt Q99873); assay: Inhibition of human recombinant GST-PRMT1 expressed Escherichia coli BL21 using Npl3p substrate as substrate and [3H]-SAM at 50 uM after 90 mins by scintillation counting
Sequence of Protein arginine N-methyltransferase 1 (Homo sapiens) (Q99873 whole entry, looked up): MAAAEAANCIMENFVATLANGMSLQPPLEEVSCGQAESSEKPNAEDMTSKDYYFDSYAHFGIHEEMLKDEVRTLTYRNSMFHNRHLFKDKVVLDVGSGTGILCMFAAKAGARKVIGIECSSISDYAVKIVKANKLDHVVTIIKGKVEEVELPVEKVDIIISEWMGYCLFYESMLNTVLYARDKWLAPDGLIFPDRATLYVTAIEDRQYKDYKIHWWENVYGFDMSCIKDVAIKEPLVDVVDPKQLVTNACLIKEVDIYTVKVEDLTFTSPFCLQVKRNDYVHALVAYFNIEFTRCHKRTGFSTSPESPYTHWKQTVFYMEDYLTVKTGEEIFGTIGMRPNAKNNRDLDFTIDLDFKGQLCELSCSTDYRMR
Method in brief: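 Human recombinant PRMT1 was incubated with Npl3p substrate and [³H]SAM (0.42 μM) in PBS pH 7.4 with compound at 50 μM for 90 min at 30 °C. Percent inhibition was determined.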

[3] = target: T1, Histone-arginine methyltransferase CARM1 (Homo sapiens); assay: Activation of recombinant CARM1 using histone H3 as substrate and [3H]-SAM at 50 uM after 90 mins by scintillation counting
Method in brief: (§2)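 Recombinant CARM1 (0.2 μg) was incubated with histone H3 (1.1 μM) and [³H]SAM (0.42 μM) in PBS pH 7.4 with compound (50 μM) for 90 min at 30 °C. Methylation was measured by scintillation counting. Activity is expressed as % relative to DMSO, as the mean of at least two separate experiments.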

[4] = target: Protein arginine N-methyltransferase 3 (Homo sapiens) (UniProt O60678); assay: Inhibition of recombinant PRMT3 using glycine- and arginine-rich motif as substrate at 50 uM and [3H]-SAM after 90 mins by scintillation counting
Sequence of Protein arginine N-methyltransferase 3 (Homo sapiens) (O60678 2-531 limits assumed): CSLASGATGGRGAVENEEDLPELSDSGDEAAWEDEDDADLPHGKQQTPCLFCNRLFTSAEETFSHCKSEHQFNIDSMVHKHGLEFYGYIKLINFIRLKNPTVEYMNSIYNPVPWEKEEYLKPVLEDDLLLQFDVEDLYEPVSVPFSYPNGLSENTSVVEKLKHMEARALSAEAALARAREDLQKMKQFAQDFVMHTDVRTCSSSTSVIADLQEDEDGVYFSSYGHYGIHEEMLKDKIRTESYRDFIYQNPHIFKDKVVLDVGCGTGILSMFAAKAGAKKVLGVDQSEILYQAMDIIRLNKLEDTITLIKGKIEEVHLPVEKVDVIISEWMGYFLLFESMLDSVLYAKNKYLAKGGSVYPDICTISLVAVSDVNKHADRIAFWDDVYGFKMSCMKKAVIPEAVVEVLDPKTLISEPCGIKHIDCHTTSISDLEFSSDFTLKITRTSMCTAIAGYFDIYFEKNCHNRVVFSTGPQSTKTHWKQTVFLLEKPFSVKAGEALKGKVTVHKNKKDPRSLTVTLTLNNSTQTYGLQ
Method in brief: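 Recombinant PRMT3 was incubated with GAR-motif substrate and [³H]SAM (0.42 μM) in PBS pH 7.4 with compound at 50 μM for 90 min at 30 °C.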

[5] = target: T1, Histone-arginine methyltransferase CARM1 (Homo sapiens); assay: Activation of recombinant CARM1 using PABP1 as substrate and [3H]-SAM after 90 mins by scintillation counting; method in brief: as §1
[6] = target: T1, Histone-arginine methyltransferase CARM1 (Homo sapiens); assay: Activation of recombinant CARM1 using histone H3 as substrate and [3H]-SAM after 90 mins by scintillation counting; method in brief: as §2
[7] = target: T2, Histone-lysine N-methyltransferase SETD7 (Homo sapiens) (UniProt Q8WTS6); assay: Inhibition of recombinant SET7 using histone H3 as substrate at 50 uM and [3H]-SAM after 90 mins by scintillation counting
T2 sequence (whole entry): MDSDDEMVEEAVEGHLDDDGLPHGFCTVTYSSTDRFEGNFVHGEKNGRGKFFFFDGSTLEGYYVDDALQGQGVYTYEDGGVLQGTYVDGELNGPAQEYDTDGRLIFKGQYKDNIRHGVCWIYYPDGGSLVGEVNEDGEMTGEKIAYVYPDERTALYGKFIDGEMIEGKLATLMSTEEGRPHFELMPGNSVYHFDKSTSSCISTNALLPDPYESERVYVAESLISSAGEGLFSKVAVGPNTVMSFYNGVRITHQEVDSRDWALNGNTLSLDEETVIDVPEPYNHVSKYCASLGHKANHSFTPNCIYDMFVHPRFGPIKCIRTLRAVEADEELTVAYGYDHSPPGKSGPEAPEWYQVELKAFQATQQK

[8] = target: Protein arginine N-methyltransferase 6 (Homo sapiens) (UniProt Q96LA8); assay: Inhibition of recombinant PRMT6 using histone H3 as substrate at 50 uM and [3H]-SAM after 90 mins by scintillation counting
Sequence of Protein arginine N-methyltransferase 6 (Homo sapiens) (Q96LA8 whole entry, looked up): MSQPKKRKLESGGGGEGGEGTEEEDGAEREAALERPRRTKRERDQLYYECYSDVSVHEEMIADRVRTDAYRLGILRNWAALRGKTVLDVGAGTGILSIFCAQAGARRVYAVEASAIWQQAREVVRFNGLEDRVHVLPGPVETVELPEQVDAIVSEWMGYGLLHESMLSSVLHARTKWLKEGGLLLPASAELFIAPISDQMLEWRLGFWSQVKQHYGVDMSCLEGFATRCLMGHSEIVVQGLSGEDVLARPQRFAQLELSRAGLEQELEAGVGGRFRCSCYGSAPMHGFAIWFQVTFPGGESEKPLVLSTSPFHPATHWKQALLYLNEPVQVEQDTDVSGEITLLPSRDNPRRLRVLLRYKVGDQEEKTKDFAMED

[9] = target: T1, Histone-arginine methyltransferase CARM1 (Homo sapiens); assay: Activation of recombinant CARM1 expressed in HEK293 cells co-expressing 3XFLAG-tagged PABP1 assessed as arginine methylation of PABP1 at 50 uM after 24 hrs; type: cell-based
Method in brief: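 Flp-In T-Rex HEK293 cells stably carrying Tet-inducible 3XFLAG-PABP1 were kept in DMEM/10% FBS with blasticidin and hygromycin. They were plated at 1 × 10⁵ cells/mL and the medium was changed after 12 h. Cells then got compound with or without tetracycline (1 μg/mL) for 24 h. RIPA lysates were immunoblotted with anti-methyl-PABP1 and anti-FLAG. Band densities were compared to DMSO control.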

[10] = target: T1, Histone-arginine methyltransferase CARM1 (Homo sapiens); assay: Inhibition of recombinant CARM1 using histone H3 as substrate at 50 uM and [3H]-SAM after 90 mins by scintillation counting
Method in brief: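 Recombinant CARM1 (0.2 μg) incubated with histone H3 substrate (0.5 μg; H3 1.1 μM) and [3H]SAM (0.42 μM) in PBS pH 7.4 with 50 μM compound, 90 min, 30 °C. Bands Ponceau-stained, excised, scintillation counted; activity expressed as percent of DMSO control. Means of at least two separate experiments, SD in percentage points.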

Row | SMILES | Activity [1] [%] | inhibition [2] | Activity [3] [%] | further results
1 | COC(=O)c1c[nH]c2ccc(NC(=O)CNC(=O)Nc3ccc(OC)cc3)cc12 | 28.2 | inactive | 62.7 | 
2 | COC(=O)c1c[nH]c2ccc(NC(=O)CNC(=O)Nc3ccc(C#N)cc3)cc12 | 38.8 | inactive | 135 | 
3 | CCOC(=O)c1cc2cc(NC(=O)CNC(=O)Nc3ccccc3)ccc2[nH]1 | 10.5 | inactive | 134 | 
4 | CCOC(=O)c1cc2cc(NC(=O)CNC(=O)Nc3ccc([N+](=O)[O-])cc3)ccc2[nH]1 | 299 | inactive | 176 | inhibition [4]: 54.7%; Activity [5]: Dose-dependent effect; Activity [6]: Dose-dependent effect; inhibition [7]: 10.2%; inhibition [8]: 19.3%
5 | COC(=O)c1c[nH]c2ccc(NC(=O)CNC(=O)Nc3ccccc3)cc12 | 26.5 | inactive | 74.7 | 
6 | O=C(CNC(=O)Nc1ccccc1)Nc1ccc2[nH]cc(C(=O)O)c2c1 |  | inactive |  | 
7 | COc1ccc(NC(=O)NCC(=O)Nc2ccc3[nH]c(C(=O)O)cc3c2)cc1 | 96.3 | inactive | 211 | 
8 | O=C(CNC(=O)Nc1ccc([N+](=O)[O-])cc1)Nc1ccc2[nH]cc(C(=O)O)c2c1 |  | inactive |  | 
9 | COC(=O)c1c[nH]c2ccc(NC(=O)CNC(=O)Nc3ccc(C)cc3)cc12 | 4.7 | inactive | 39.7 | 
10 | Cc1ccc(NC(=O)NCC(=O)Nc2ccc3[nH]cc(C(=O)O)c3c2)cc1 |  | inactive |  | 
11 | COC(=O)c1c[nH]c2ccc(NC(=O)CNC(=O)Nc3ccc([N+](=O)[O-])cc3)cc12 | 115 | inactive | 134 | 
12 | CN(C)c1ccc(NC(=O)NCC(=O)Nc2ccc3[nH]c(C(=O)O)cc3c2)cc1 | 135 | inactive | 48.3 | 
13 | CCOC(=O)c1cc2cc(NC(=O)CNC(=O)Nc3ccc(C)cc3)ccc2[nH]1 | 382 | inactive | 127 | Activity [9]: Active
14 | O=C(Nc1ccc2c(O)cc(S(=O)(=O)O)cc2c1)Nc1ccc2c(O)cc(S(=O)(=O)O)cc2c1 |  |  | 74 | inhibition [10]: 74.8%; inhibition [4]: 101%; inhibition [7]: 34.3%; inhibition [8]: 40.7%
15 | O=C(Nc1ccc2cc(C(=O)O)cc(O)c2c1)Nc1ccc2cc(C(=O)O)cc(O)c2c1 |  |  | 83.1 | 
16 | N#Cc1ccc(NC(=O)NCC(=O)Nc2ccc3[nH]c(C(=O)O)cc3c2)cc1 | 81.2 | inactive | 143 | 
17 | CCOC(=O)c1cc2cc(NC(=O)CNC(=O)Nc3ccc(OC)cc3)ccc2[nH]1 | 74.7 | inactive | 183 | 
18 | Cc1ccc(NC(=O)NCC(=O)Nc2ccc3[nH]c(C(=O)O)cc3c2)cc1 | 149 | inactive | 111 | 
19 | N#Cc1ccc(NC(=O)NCC(=O)Nc2ccc3[nH]cc(C(=O)O)c3c2)cc1 |  | inactive |  | 
20 | COC(=O)c1c[nH]c2ccc(NC(=O)CNC(=O)Nc3ccc(N(C)C)cc3)cc12 | 7.6 | inactive | 125 | 
21 | CN(C)c1ccc(NC(=O)NCC(=O)Nc2ccc3[nH]cc(C(=O)O)c3c2)cc1 |  | inactive |  | 
22 | COc1ccc(NC(=O)NCC(=O)Nc2ccc3[nH]cc(C(=O)O)c3c2)cc1 |  | inactive |  | 
23 | CCOC(=O)c1cc2cc(NC(=O)CNC(=O)Nc3ccc(C#N)cc3)ccc2[nH]1 | 358 | inactive | 115 | Activity [9]: Active
24 | CCOC(=O)c1cc2cc(NC(=O)CNC(=O)Nc3ccc(N(C)C)cc3)ccc2[nH]1 | 70.6 | inactive | 102 | 
25 | O=C(CNC(=O)Nc1ccc([N+](=O)[O-])cc1)Nc1ccc2[nH]c(C(=O)O)cc2c1 | 85.3 | inactive | 142 | 
26 | O=C(CNC(=O)Nc1ccccc1)Nc1ccc2[nH]c(C(=O)O)cc2c1 | 172 | inactive | 167 | 
